Results as given in ChEMBL document CHEMBL1157144, “Novel 16-membered macrolides modified at C-12 and C-13 positions of midecamycin A1 and miokamycin. Part 1: Synthesis and evaluation of 12,13-carbamate and 12-arylalkylamino-13-hydroxy analogues” (2008).
In brackets after ≈: the same amount, converted by molar mass.

What was measured:
Type in all cases: functional
Staphylococcus aureus [1] = test: Antibacterial activity against ermC-inducible resistant Staphylococcus aureus after 20 hrs by agar dilution method
Summary of the method: (§1)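 Agar dilution MIC. The inoculum came from a seed culture in Sensitivity test broth. A 5 µl portion of a cell suspension of about 10^6 CFU/ml was inoculated onto Sensitivity disk agar supplemented with 5% horse blood. Plates were incubated at 37 °C for 20 h, then MIC was read.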

Haemophilus influenzae [2] = test: Antibacterial activity against standard Haemophilus influenzae after 20 hrs by agar dilution method
Summary of the method: (§2)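 MIC by agar dilution. Strains grown on blood agar plates for seed culture. About 5 µl of a suspension of roughly 10^6 CFU/ml spotted onto Sensitivity disk agar with 5% horse blood. Plates incubated at 37 °C for 20 h, then MIC read.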

Staphylococcus aureus [3] = test: Antibacterial activity against ermA-constitutive resistant Staphylococcus aureus after 20 hrs by agar dilution method; summary of the method: as §1
Streptococcus pyogenes [4] = test: Antibacterial activity against ermB-constitutive resistant Streptococcus pyogenes after 20 hrs by agar dilution method
Summary of the method: (§3)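 Agar dilution MIC. Streptococcal strains were pre-cultured on blood agar plates. A 5 µl portion of a cell suspension of about 10^6 CFU/ml was inoculated onto Sensitivity disk agar supplemented with 5% horse blood. Plates were incubated at 37 °C for 20 h, then MIC was read.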

Haemophilus influenzae [5] = test: Antibacterial activity against susceptible Haemophilus influenzae after 20 hrs by agar dilution method; summary of the method: as §2
Streptococcus pneumoniae [6] = test: Antibacterial activity against susceptible Streptococcus pneumoniae after 20 hrs by agar dilution method; summary of the method: as §2
Streptococcus pyogenes [7] = test: Antibacterial activity against standard Streptococcus pyogenes after 20 hrs by agar dilution method; summary of the method: as §2
Streptococcus pneumoniae [8] = test: Antibacterial activity against ermB-inducible resistant Streptococcus pneumoniae after 20 hrs by agar dilution method; summary of the method: as §3
Streptococcus pneumoniae [9] = test: Antibacterial activity against ermB-constitutive resistant Streptococcus pneumoniae after 20 hrs by agar dilution method; summary of the method: as §3
Streptococcus pneumoniae [10] = test: Antibacterial activity against mefE efflux-resistant Streptococcus pneumoniae after 20 hrs by agar dilution method; summary of the method: as §3
Streptococcus pyogenes [11] = test: Antibacterial activity against mefE efflux-resistant Streptococcus pyogenes after 20 hrs by agar dilution method; summary of the method: as §3
Moraxella catarrhalis = test: Antibacterial activity against standard Moraxella catarrhalis after 20 hrs by agar dilution method; summary of the method: as §2
Staphylococcus aureus [12] = test: Antibacterial activity against ermB-inducible resistant Staphylococcus aureus after 20 hrs by agar dilution method; summary of the method: as §1
Staphylococcus aureus [13] = test: Antibacterial activity against standard Staphylococcus aureus after 20 hrs by agar dilution method; summary of the method: as §1
Staphylococcus aureus [14] = test: Antibacterial activity against susceptible Staphylococcus aureus after 20 hrs by agar dilution method; summary of the method: as §1

SMILES: CCC(=O)O[C@@H]1CC(=O)O[C@H](C)C[C@H](O)[C@H](N(C)Cc2ccccc2)/C=C/[C@H](OC(C)=O)[C@H](C)C[C@H](CC=O)[C@H](O[C@@H]2O[C@H](C)[C@@H](O[C@H]3C[C@@](C)(O)[C@@H](OC(=O)CC)[C@H](C)O3)[C@H](N(C)C)[C@H]2O)[C@H]1OC
- MIC (Staphylococcus aureus [1]): 0.39 µg/mL (≈ 0.393 µM)
- MIC (Haemophilus influenzae [2]): 3.13 µg/mL (≈ 3.15 µM)
- MIC (Staphylococcus aureus [3]): > 100 µg/mL
- MIC (Streptococcus pyogenes [4]): > 100 µg/mL
- MIC (Haemophilus influenzae [5]): 25 µg/mL (≈ 25.2 µM)
- MIC (Streptococcus pneumoniae [6]): 0.1 µg/mL (≈ 0.101 µM)
- MIC (Streptococcus pyogenes [7]): 0.1 µg/mL (≈ 0.101 µM)
- MIC (Streptococcus pneumoniae [8]): 100 µg/mL (≈ 101 µM)
- MIC (Streptococcus pneumoniae [9]): > 100 µg/mL
- MIC (Streptococcus pneumoniae [10]): 0.1 µg/mL (≈ 0.101 µM)
- MIC (Streptococcus pyogenes [11]): 0.39 µg/mL (≈ 0.393 µM)
- MIC (Moraxella catarrhalis): 0.39 µg/mL (≈ 0.393 µM)
- MIC (Staphylococcus aureus [12]): 0.2 µg/mL (≈ 0.201 µM)
- MIC (Staphylococcus aureus [13]): 0.39 µg/mL (≈ 0.393 µM)
- MIC (Staphylococcus aureus [14]): 0.39 µg/mL (≈ 0.393 µM)

SMILES: CCC(=O)O[C@@H]1CC(=O)O[C@H](C)C[C@H](O)[C@H](N(C)CCCc2cccc3ccccc23)/C=C/[C@H](OC(C)=O)[C@H](C)C[C@H](CC=O)[C@H](O[C@@H]2O[C@H](C)[C@@H](O)[C@H](N(C)C)[C@H]2O)[C@H]1OC
- MIC (Staphylococcus aureus [1]): 0.78 µg/mL (≈ 0.895 µM)
- MIC (Haemophilus influenzae [2]): 0.78 µg/mL (≈ 0.895 µM)
- MIC (Staphylococcus aureus [3]): > 100 µg/mL
- MIC (Streptococcus pyogenes [4]): > 100 µg/mL
- MIC (Haemophilus influenzae [5]): 3.13 µg/mL (≈ 3.59 µM)
- MIC (Streptococcus pneumoniae [6]): 0.025 µg/mL (≈ 0.0287 µM)
- MIC (Streptococcus pyogenes [7]): 0.1 µg/mL (≈ 0.115 µM)
- MIC (Streptococcus pneumoniae [8]): 100 µg/mL (≈ 115 µM)
- MIC (Streptococcus pneumoniae [9]): > 100 µg/mL
- MIC (Streptococcus pneumoniae [10]): 0.1 µg/mL (≈ 0.115 µM)
- MIC (Streptococcus pyogenes [11]): 0.39 µg/mL (≈ 0.448 µM)
- MIC (Moraxella catarrhalis): 0.025 µg/mL (≈ 0.0287 µM)
- MIC (Staphylococcus aureus [12]): 0.78 µg/mL (≈ 0.895 µM)
- MIC (Staphylococcus aureus [13]): 0.39 µg/mL (≈ 0.448 µM)
- MIC (Staphylococcus aureus [14]): 0.78 µg/mL (≈ 0.895 µM)

SMILES: CCC(=O)O[C@@H]1CC(=O)O[C@H](C)C[C@H](O)[C@H](N(C)CCCc2ccccc2)/C=C/[C@H](OC(C)=O)[C@H](C)C[C@H](CC=O)[C@H](O[C@@H]2O[C@H](C)[C@@H](O)[C@H](N(C)C)[C@H]2O)[C@H]1OC
- MIC (Staphylococcus aureus [1]): 1.56 µg/mL (≈ 1.9 µM)
- MIC (Haemophilus influenzae [2]): 0.39 µg/mL (≈ 0.475 µM)
- MIC (Staphylococcus aureus [3]): > 100 µg/mL
- MIC (Streptococcus pyogenes [4]): > 100 µg/mL
- MIC (Haemophilus influenzae [5]): 3.13 µg/mL (≈ 3.81 µM)
- MIC (Streptococcus pneumoniae [6]): 0.2 µg/mL (≈ 0.244 µM)
- MIC (Streptococcus pyogenes [7]): 0.39 µg/mL (≈ 0.475 µM)
- MIC (Streptococcus pneumoniae [8]): > 100 µg/mL
- MIC (Streptococcus pneumoniae [9]): > 100 µg/mL
- MIC (Streptococcus pneumoniae [10]): 0.39 µg/mL (≈ 0.475 µM)
- MIC (Streptococcus pyogenes [11]): 0.78 µg/mL (≈ 0.95 µM)
- MIC (Moraxella catarrhalis): 0.025 µg/mL (≈ 0.0305 µM)
- MIC (Staphylococcus aureus [12]): 1.56 µg/mL (≈ 1.9 µM)
- MIC (Staphylococcus aureus [13]): 0.39 µg/mL (≈ 0.475 µM)
- MIC (Staphylococcus aureus [14]): 0.78 µg/mL (≈ 0.95 µM)

SMILES: CCC(=O)O[C@@H]1CC(=O)O[C@H](C)C[C@H](O)[C@H](N(C)CCCCCCCc2ccccc2)/C=C/[C@H](OC(C)=O)[C@H](C)C[C@H](CC=O)[C@H](O[C@@H]2O[C@H](C)[C@@H](O[C@H]3C[C@@](C)(O)[C@@H](OC(=O)CC)[C@H](C)O3)[C@H](N(C)C)[C@H]2O)[C@H]1OC
- MIC (Staphylococcus aureus [1]): 1.56 µg/mL (≈ 1.45 µM)
- MIC (Haemophilus influenzae [2]): 12.5 µg/mL (≈ 11.6 µM)
- MIC (Staphylococcus aureus [3]): 100 µg/mL (≈ 92.8 µM)
- MIC (Streptococcus pyogenes [4]): 25 µg/mL (≈ 23.2 µM)
- MIC (Haemophilus influenzae [5]): 25 µg/mL (≈ 23.2 µM)
- MIC (Streptococcus pneumoniae [6]): 0.39 µg/mL (≈ 0.362 µM)
- MIC (Streptococcus pyogenes [7]): 0.39 µg/mL (≈ 0.362 µM)
- MIC (Streptococcus pneumoniae [8]): 12.5 µg/mL (≈ 11.6 µM)
- MIC (Streptococcus pneumoniae [9]): 25 µg/mL (≈ 23.2 µM)
- MIC (Streptococcus pneumoniae [10]): 0.39 µg/mL (≈ 0.362 µM)
- MIC (Streptococcus pyogenes [11]): 0.78 µg/mL (≈ 0.724 µM)
- MIC (Moraxella catarrhalis): 3.13 µg/mL (≈ 2.91 µM)
- MIC (Staphylococcus aureus [12]): 0.78 µg/mL (≈ 0.724 µM)
- MIC (Staphylococcus aureus [13]): 1.56 µg/mL (≈ 1.45 µM)
- MIC (Staphylococcus aureus [14]): 0.78 µg/mL (≈ 0.724 µM)

SMILES: CCC(=O)O[C@@H]1CC(=O)O[C@H](C)C[C@H](O)[C@H](N(C)CCCc2ccnc3ccccc23)/C=C/[C@H](OC(C)=O)[C@H](C)C[C@H](CC=O)[C@H](O[C@@H]2O[C@H](C)[C@@H](O[C@H]3C[C@@](C)(O)[C@@H](OC(=O)CC)[C@H](C)O3)[C@H](N(C)C)[C@H]2O)[C@H]1OC
- MIC (Staphylococcus aureus [1]): 0.2 µg/mL (≈ 0.187 µM)
- MIC (Haemophilus influenzae [2]): 1.56 µg/mL (≈ 1.45 µM)
- MIC (Staphylococcus aureus [3]): > 100 µg/mL
- MIC (Streptococcus pyogenes [4]): > 100 µg/mL
- MIC (Haemophilus influenzae [5]): 12.5 µg/mL (≈ 11.7 µM)
- MIC (Streptococcus pneumoniae [6]): 0.013 µg/mL (≈ 0.0121 µM)
- MIC (Streptococcus pyogenes [7]): 0.05 µg/mL (≈ 0.0466 µM)
- MIC (Streptococcus pneumoniae [8]): 0.78 µg/mL (≈ 0.727 µM)
- MIC (Streptococcus pneumoniae [9]): 50 µg/mL (≈ 46.6 µM)
- MIC (Streptococcus pneumoniae [10]): 0.025 µg/mL (≈ 0.0233 µM)
- MIC (Streptococcus pyogenes [11]): 0.1 µg/mL (≈ 0.0933 µM)
- MIC (Moraxella catarrhalis): 0.39 µg/mL (≈ 0.364 µM)
- MIC (Staphylococcus aureus [12]): 0.1 µg/mL (≈ 0.0933 µM)
- MIC (Staphylococcus aureus [13]): 0.1 µg/mL (≈ 0.0933 µM)
- MIC (Staphylococcus aureus [14]): 0.1 µg/mL (≈ 0.0933 µM)

SMILES: CCC(=O)O[C@@H]1CC(=O)O[C@H](C)C[C@H](O)[C@H](N(C)CCCc2cccc3ccccc23)/C=C/[C@H](OC(C)=O)[C@H](C)C[C@H](CC=O)[C@H](O[C@@H]2O[C@H](C)[C@@H](O[C@H]3C[C@@](C)(O)[C@@H](OC(=O)CC)[C@H](C)O3)[C@H](N(C)C)[C@H]2O)[C@H]1OC
- MIC (Staphylococcus aureus [1]): 0.78 µg/mL (≈ 0.728 µM)
- MIC (Haemophilus influenzae [2]): 6.25 µg/mL (≈ 5.83 µM)
- MIC (Staphylococcus aureus [3]): > 100 µg/mL
- MIC (Streptococcus pyogenes [4]): 50 µg/mL (≈ 46.7 µM)
- MIC (Haemophilus influenzae [5]): 25 µg/mL (≈ 23.3 µM)
- MIC (Streptococcus pneumoniae [6]): 0.1 µg/mL (≈ 0.0933 µM)
- MIC (Streptococcus pyogenes [7]): 0.1 µg/mL (≈ 0.0933 µM)
- MIC (Streptococcus pneumoniae [8]): 6.25 µg/mL (≈ 5.83 µM)
- MIC (Streptococcus pneumoniae [9]): 50 µg/mL (≈ 46.7 µM)
- MIC (Streptococcus pneumoniae [10]): 0.1 µg/mL (≈ 0.0933 µM)
- MIC (Streptococcus pyogenes [11]): 0.2 µg/mL (≈ 0.187 µM)
- MIC (Moraxella catarrhalis): 0.78 µg/mL (≈ 0.728 µM)
- MIC (Staphylococcus aureus [12]): 3.13 µg/mL (≈ 2.92 µM)
- MIC (Staphylococcus aureus [13]): 0.39 µg/mL (≈ 0.364 µM)
- MIC (Staphylococcus aureus [14]): 0.39 µg/mL (≈ 0.364 µM)

SMILES: CCC(=O)O[C@@H]1CC(=O)O[C@H](C)C[C@H](O)[C@H](N(C)C)/C=C/[C@H](OC(C)=O)[C@H](C)C[C@H](CC=O)[C@H](O[C@@H]2O[C@H](C)[C@@H](O[C@H]3C[C@@](C)(O)[C@@H](OC(=O)CC)[C@H](C)O3)[C@H](N(C)C)[C@H]2O)[C@H]1OC
- MIC (Staphylococcus aureus [1]): 0.78 µg/mL (≈ 0.851 µM)
- MIC (Haemophilus influenzae [2]): 1.56 µg/mL (≈ 1.7 µM)
- MIC (Staphylococcus aureus [3]): > 100 µg/mL
- MIC (Streptococcus pyogenes [4]): > 100 µg/mL
- MIC (Haemophilus influenzae [5]): 25 µg/mL (≈ 27.3 µM)
- MIC (Streptococcus pneumoniae [6]): 0.2 µg/mL (≈ 0.218 µM)
- MIC (Streptococcus pyogenes [7]): 0.2 µg/mL (≈ 0.218 µM)
- MIC (Streptococcus pneumoniae [8]): > 100 µg/mL
- MIC (Streptococcus pneumoniae [9]): > 100 µg/mL
- MIC (Streptococcus pneumoniae [10]): 0.2 µg/mL (≈ 0.218 µM)
- MIC (Streptococcus pyogenes [11]): 0.39 µg/mL (≈ 0.425 µM)
- MIC (Moraxella catarrhalis): 1.56 µg/mL (≈ 1.7 µM)
- MIC (Staphylococcus aureus [12]): 1.56 µg/mL (≈ 1.7 µM)
- MIC (Staphylococcus aureus [13]): 0.78 µg/mL (≈ 0.851 µM)
- MIC (Staphylococcus aureus [14]): 0.78 µg/mL (≈ 0.851 µM)
